The results in this text go back to ChEMBL document CHEMBL4513216, “Probing the Open Global Health Chemical Diversity Library for Multistage-Active Starting Points for Next-Generation Antimalarials” (ACS Infect Dis, 2020).

Molecules are shown by their SMILES.

The data set is described as follows: Toxicity liver stage against HepG2, at 10uM. More on the design: test concentration 10 uM, cell line HepG2-A16-CD81EGFP. The following applies: human, HepG2-A16-CD81EGFP cells; read-out: INHIBITION
The format is cell-based. The essentials: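 Uninfected HepG2-A16-CD81EGFP cells, 3 × 10^3 per well, 1536-well, plated on prespotted compound at 10 μM final, parasite-free screening media added to match infected plates; puromycin 10 μM positive, DMSO 0.5% negative; run in parallel with 48 h PbLuc assay at 37 °C, 5% CO2; viability by CellTiter-Glo luminescence, normalized to controls.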

As to `NC(=O)C(NC(=O)Cc1cnn(-c2ccccc2)n1)c1ccccc1` (stereo unspecified), the cytotoxicity at 10 µM was -3.05%.

On to `O=C(NCCc1ccncc1)[C@H]1CC[C@@H]2[C@@H](CCN2C2CCC2)O1`, for which the cytotoxicity at 10 µM was -2.3%.

Consider `CCN(Cc1ccc2c(c1)OCCO2)C(=O)NCc1csc(C)n1`, for which the cytotoxicity at 10 µM is -5.16%.

With `COc1cccc(Cn2ncnc2COC(C)C)c1`, the cytotoxicity at 10 µM is -5.62%.

As to `CCSc1cc(C(=O)NCCc2nnc(-c3ccco3)[nH]2)ccn1`, the cytotoxicity at 10 µM was 6.14%.

As to `CN1CCN(S(=O)(=O)c2ncn(C)c2Cl)CC1`, the cytotoxicity at 10 µM was 6.84%.

Turning to `O=C(CC1CCCO1)NS(=O)(=O)Cc1cc(-c2ccccc2)no1` (stereo unspecified), the cytotoxicity at 10 µM worked out at 9.95%.

Regarding `CSc1ncc(CNC(C)c2cnn(-c3ccccc3)c2C)cn1` (stereo unspecified), the cytotoxicity at 10 µM is -3.63%.

`CS(=O)(=O)N1CC[C@H](c2nc3ccc(C(F)(F)F)cc3[nH]2)C1`: the cytotoxicity at 10 µM turned out to be 0.0915%.

As to `CC1CCCCN1Cc1nc(C2CC2)no1` (stereo unspecified), the cytotoxicity at 10 µM came to 4.48%.

Regarding `Cc1ccc(CNC(=O)c2cc(C)n(C)n2)o1`, the cytotoxicity at 10 µM turned out to be 0.25%.

For `CC(C)(CO)Nc1ccc(-c2nc(-c3ccccc3F)no2)cn1`, the cytotoxicity at 10 µM was determined as 9.62%.

In the case of `CCc1cc(CN(C)C(=O)CN2CC(Cc3ccccc3)CC2=O)on1` (stereo unspecified), the cytotoxicity at 10 µM was -0.28%.

In the case of `Cn1ccc(C(=O)NCc2cccc(CN3CCCC3)c2)cc1=O`, the cytotoxicity at 10 µM is -3.07%.

On to `Cc1cc(C(=O)NCc2cnn(C)c2C)nc(N2CCCCCC2)n1`, for which the cytotoxicity at 10 µM was determined as 2.01%.

In the case of `CSCCNC(=O)C1CCC(=O)N(C2CCCC2)C1` (stereo unspecified), the cytotoxicity at 10 µM is -3.75%.

Take `CNC(=O)c1cccc(CCNc2ncc(Br)cn2)c1`: the cytotoxicity at 10 µM was 9.5%.

Regarding `CCCc1ncc(CN(C)C2CCCN(CCc3ccccc3)C2)cn1` (stereo unspecified), the cytotoxicity at 10 µM was 0.301%.

Turning to `O=C(N1CCOCC1)[C@@]12CCO[C@@H]1CCN(C1CCCC1)C2`, the cytotoxicity at 10 µM was 7.83%.

Regarding `CCn1ncc(CN2CCC(O)(Cn3ccc4ncccc43)CC2)c1C`, the cytotoxicity at 10 µM was -0.692%.

Turning to `Cc1ccc(C)c(C(C(=O)O)N2CCCN(Cc3ccccn3)CC2)c1` (stereo unspecified), the cytotoxicity at 10 µM is -15.6%.

Consider `CCOCC1CN(Cc2cnn(C)c2)Cc2nn(C)cc21` (stereo unspecified), for which the cytotoxicity at 10 µM worked out at 2.37%.

For the molecule `COCCSc1ccc(C(C)NC(=O)Nc2cccnc2)cc1` (stereo unspecified), the cytotoxicity at 10 µM was 12.3%.

As to `Cc1ccc(S(=O)(=O)N2C[C@H]3C[C@H](NC(=O)c4cnn(C)c4)[C@H]3C2)cc1`, the cytotoxicity at 10 µM worked out at 76.4%.

In the case of `Cc1cnn(CC2CCCN2C(=O)c2c(F)cccc2Cl)c1` (stereo unspecified), the cytotoxicity at 10 µM is -29.1%.

Regarding `COc1cc(CNC(C)Cn2ccnc2)cc2c1OCCO2` (stereo unspecified), the cytotoxicity at 10 µM is -94.1%.

For `Cc1ccc(CCN2CCC(N(C)Cc3noc(C4CC4)n3)C2)cc1` (stereo unspecified), the cytotoxicity at 10 µM is -8.31%.

Turning to `N#Cc1ccc(NCCCN2C(=O)COc3ccccc32)nc1`, the cytotoxicity at 10 µM was 11%.

For `O=C(Nc1cc(C(F)(F)F)c[nH]c1=O)N1CCCSCC1`, the cytotoxicity at 10 µM was -5.77%.

Consider `Cc1cc(NC(=O)Cn2ccccc2=O)n(C)n1`, for which the cytotoxicity at 10 µM was -7.32%.

Take `O=C(NCc1ccc(F)cc1)C1CCCN(c2ccc3nncn3n2)C1` (stereo unspecified): the cytotoxicity at 10 µM was -4.46%.

For the molecule `Cc1cnc(CNCc2cn(CCN3CCSCC3)nc2C)cn1`, the cytotoxicity at 10 µM was -0.629%.

For the molecule `O=c1cc(CNS(=O)(=O)C2CC2)nc2n1CCCNC2`, the cytotoxicity at 10 µM came to 7.83%.

`Cc1nnc([C@@H]2CC[C@@H]3[C@@H](CCN3S(=O)(=O)C3CC3)O2)o1`: the cytotoxicity at 10 µM was -77%.

As for `COCC(=O)N1CCCC1c1cc(Nc2nnc(C)s2)nc(C)n1` (stereo unspecified), the cytotoxicity at 10 µM is -6.15%.

With `CC(C)CC(=O)N1CC[C@@H]2CN(Cc3cccnc3)S(=O)(=O)[C@@H]2CC1`, the cytotoxicity at 10 µM is -103%.

As to `COCCN(CCc1ccccc1)Cc1nc2c(cnn2C)c(=O)[nH]1`, the cytotoxicity at 10 µM was -7.57%.

For the molecule `Cc1nc(C(=O)N2C[C@@H]3CN(S(C)(=O)=O)CCO[C@@H]3C2)cs1`, the cytotoxicity at 10 µM was determined as 1.98%.

With `CC(C)Cc1nc(OCC(=O)O)c(C#N)c2c1CCCC2`, the cytotoxicity at 10 µM was -6.14%.

Consider `Cc1ccc(N2CCO[C@H]3CN(Cc4ccoc4)C[C@H]32)nn1`, for which the cytotoxicity at 10 µM is -70.7%.

In the case of `CNC(=O)CNC(=O)c1ccc(-c2scnc2C)nc1`, the cytotoxicity at 10 µM is -4.26%.

For the molecule `Cc1ocnc1C(=O)N1CCN(C(=O)CC(C)C)[C@@H]2CS(=O)(=O)C[C@@H]21`, the cytotoxicity at 10 µM came out at 12.2%.

Turning to `O=C1CCC(=O)c2oc3ccc(Cl)cc3c2N1`, the cytotoxicity at 10 µM is 7.58%.

Consider `CC1CN(Cc2nnsc2Cl)CCN1c1nccs1` (stereo unspecified), for which the cytotoxicity at 10 µM was -39.3%.

`O=C(c1ccc[nH]1)N1CCc2ncc(Cn3cccn3)n2CC1`: the cytotoxicity at 10 µM was -0.469%.

Regarding `Cc1cncc(C(=O)N2CCC3(CC2)NC(=O)CC3c2ccccc2)c1` (stereo unspecified), the cytotoxicity at 10 µM was -78.1%.

For the molecule `CCC(C)Oc1ccc(CNCCNS(C)(=O)=O)cc1Cl` (stereo unspecified), the cytotoxicity at 10 µM is -6.78%.

Regarding `COc1ccccc1-c1csc(-c2cccc(C(=O)O)c2)n1`, the cytotoxicity at 10 µM amounted to 12.3%.

For `Cc1nc(C)c(C(=O)NCCNc2ncccc2C#N)s1`, the cytotoxicity at 10 µM is -1.5%.

For the molecule `COc1cc2[nH]c(=O)c(CN3CCC[C@H]3CO)cc2c(OC)c1OC`, the cytotoxicity at 10 µM was -10.7%.

Consider `COCCC(=O)N1CCCC2(CCC(=O)N2CCOC)CC1` (stereo unspecified), for which the cytotoxicity at 10 µM worked out at 2.52%.

As to `Cc1cccc(NC(=O)[C@@H]2CCCN2Cc2nnc(C(C)C)n2C)n1`, the cytotoxicity at 10 µM came out at 5.81%.

As for `COC(=O)c1sccc1S(=O)(=O)NCCC(O)c1ccco1` (stereo unspecified), the cytotoxicity at 10 µM is -5.98%.

Take `CNC(=O)c1cnc(C=Cc2ccc(O)c(OC)c2)s1`: the cytotoxicity at 10 µM was 0.23%.

Turning to `CCOCCn1nc(C)cc1C(=O)N1CCCC[C@H](N(C)C)C1`, the cytotoxicity at 10 µM was -3.68%.

On to `CCc1nc(CCNc2ncccc2S(N)(=O)=O)sc1C`, for which the cytotoxicity at 10 µM was -3.23%.

`CC(C)CC(=O)N1CC[C@@H]2[C@H](CC1)N(Cc1cccnc1)CCS2(=O)=O`: the cytotoxicity at 10 µM was found to be 0.238%.

For `Cc1nnc(SC2CCN(c3sccc3C#N)C2=O)s1` (stereo unspecified), the cytotoxicity at 10 µM was -7.22%.

Regarding `CC(C)NC(=O)N[C@H]1C[C@@H](c2nc(-c3ccc(F)cc3)no2)N(C)C1`, the cytotoxicity at 10 µM was -7.97%.

For the molecule `O=C1CO[C@@H]2CN(C3CCOCC3)C[C@H]2N1Cc1ccncc1`, the cytotoxicity at 10 µM was -151%.

Regarding `CCn1nc(C(=O)N2CCCC2c2noc(C)n2)ccc1=O` (stereo unspecified), the cytotoxicity at 10 µM stood at 4.99%.

`O=C(NCc1csc2ccccc12)NCC1(O)CCSC1` (stereo unspecified): the cytotoxicity at 10 µM worked out at 3.19%.

Take `Cc1c(C2CCCN(C(=O)c3cccnc3)C2)n2c(nc1=O)CCC2` (stereo unspecified): the cytotoxicity at 10 µM is -17.1%.

Turning to `CC(C)Cc1nnc2sc(-c3cc(C(C)C)n[nH]3)nn12`, the cytotoxicity at 10 µM was 8.08%.

Turning to `O=C(Cn1nc(-c2ccc(F)cc2)oc1=O)Nc1ccccc1`, the cytotoxicity at 10 µM was 0.967%.

In the case of `CN(C)C(=O)c1nc2c(s1)CCCN2Cc1ccccc1`, the cytotoxicity at 10 µM is 7.58%.

In the case of `COCCN1CCN(Cc2coc(-c3ccccc3Cl)n2)CC1`, the cytotoxicity at 10 µM was -1.67%.

Take `O=C(c1cc(Cl)c2c(c1)OCO2)N1CCN(c2ccccn2)CC1`: the cytotoxicity at 10 µM was -2.67%.

As to `c1ncn(CC2CCCCN2Cc2csc(C3CCCC3)n2)n1` (stereo unspecified), the cytotoxicity at 10 µM was -6.44%.

As to `Cn1nc(C(=O)NC2CC(C)(C)NC(C)(C)C2)cc1NC(=O)C1CC1`, the cytotoxicity at 10 µM was determined as 0.754%.

On to `COc1ccccc1Oc1ncccc1CNC(=O)[C@@H](C)NC(C)=O`, for which the cytotoxicity at 10 µM was -2.61%.

On to `Cc1noc(C)c1CN1CCc2cnn(C)c2C1COCC1CC1` (stereo unspecified), for which the cytotoxicity at 10 µM amounted to 10.7%.

For the molecule `O=C(C1CCOC1)N1CCc2ncnc(-c3cccnc3)c2CC1` (stereo unspecified), the cytotoxicity at 10 µM is -3.13%.

Take `c1cnn(CC2CCCCN2Cc2nc(-c3ccsc3)no2)c1` (stereo unspecified): the cytotoxicity at 10 µM is -12.2%.

`Cc1ccccc1C(=O)N1CCO[C@H]2[C@H](OCCN(C)C)CC[C@@H]21`: the cytotoxicity at 10 µM was -2.95%.

As for `Cc1noc(-c2ccc(N3CCCC(C(N)=O)C3)nc2)n1` (stereo unspecified), the cytotoxicity at 10 µM came out at 9.36%.

Take `Cc1nn(C)c(C)c1C1CCCN1CCOc1ccccc1C#N` (stereo unspecified): the cytotoxicity at 10 µM came to 8.13%.

`CC(C)(CO)Nc1cc(-c2cn[nH]c2)ncn1`: the cytotoxicity at 10 µM is -1.44%.

Turning to `OCCc1cn(CC2CCCN(Cc3nccs3)C2)nn1` (stereo unspecified), the cytotoxicity at 10 µM is -6.51%.

As to `NC(=O)CC1CCCN(c2cncc(OCc3ccccc3)n2)C1` (stereo unspecified), the cytotoxicity at 10 µM stood at 17.7%.

Regarding `O=C(NC1CC1)C1=CC2(CCN(CC3CC3)CC2)c2ccccc21`, the cytotoxicity at 10 µM stood at 3.11%.

As to `CC(C)(C)n1nc(C(=O)NC2CCN(CC(N)=O)CC2)cc1C1CC1`, the cytotoxicity at 10 µM came out at 0.196%.

`CO[C@@H]1CC[C@H]2[C@H]1OCCN2C(=O)C1CCOCC1`: the cytotoxicity at 10 µM is 3.33%.

In the case of `COCC(O)CN(C)c1ccnc2cc(Br)ccc12` (stereo unspecified), the cytotoxicity at 10 µM is 5.02%.

For the molecule `COCCS(=O)(=O)Cc1csc(NC(C)=O)n1`, the cytotoxicity at 10 µM is -2.93%.

Consider `CCOc1ccc2oc(-c3cn(C)nc3C)c(O)c(=O)c2c1`, for which the cytotoxicity at 10 µM amounted to 7.72%.

Take `Cc1cnn(C2CCCN(C(=O)c3ccc(N4CCCC4)nn3)C2)c1` (stereo unspecified): the cytotoxicity at 10 µM was -2.38%.

As to `CCOc1ncccc1NC(=O)NC1CCCN(c2ncccn2)C1` (stereo unspecified), the cytotoxicity at 10 µM is -10.6%.

As for `Cc1nc(CN2C[C@@H]3CN(c4ncc(F)cn4)C[C@@H]3C2=O)cs1`, the cytotoxicity at 10 µM was -0.673%.

Regarding `Cc1noc(-c2ccc(N3CCCC(C(=O)O)C3)nc2)n1` (stereo unspecified), the cytotoxicity at 10 µM was -2.38%.

On to `O=C(NCc1cc(C2CC2)n(C2CCCC2)n1)C1CC1`, for which the cytotoxicity at 10 µM stood at 2.16%.

For the molecule `c1ccc(Cn2ccnc2CN2CCOC(Cn3cccn3)C2)cc1` (stereo unspecified), the cytotoxicity at 10 µM is -3.78%.

Consider `CN(C)Cc1nnn2c1CN(Cc1cccnc1)CCC2`, for which the cytotoxicity at 10 µM stood at 5.69%.

On to `O=C1COC2(CCN(c3ncccn3)CC2)CN1c1ccsc1`, for which the cytotoxicity at 10 µM was -0.31%.

As to `CC(=O)N1CCC(c2ncc(C(=O)Nc3ccc(F)cc3)c(C)n2)CC1`, the cytotoxicity at 10 µM is 7.29%.

Regarding `Cc1cccc(CS(=O)(=O)CC(O)Cn2cccn2)c1` (stereo unspecified), the cytotoxicity at 10 µM was -2.07%.
